Results on one compound are retold here after ChEMBL document CHEMBL4270546, “A novel Anti-Cancer Stem Cells compound optimized from the natural symplostatin 4 scaffold inhibits Wnt/β-catenin signaling pathway” (Eur J Med Chem, 2018).

Activity calls are given as the source filed them. The calls are words filed in the database; no cut-off is given here.

For test [1], the species on record is Homo sapiens. Kind of test: Inhibition of Wnt/beta-catenin signaling pathway (unknown origin) expressed in human 293T cells assessed as inhibition of TCF/LEF activity up to 100 uM after 48 hrs by luciferase reporter gene assay. It counts as cell-based. The essentials: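 293T cells transfected with a TCF/LEF reporter plasmid were treated with compound at different concentrations for 48 h. Luciferase activity was measured and normalized to Renilla luciferase activity.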
On the technique in general: Reporter assays use an easily measured gene product as a stand-in for the process of interest.

Test [2] relates to A-375. The experiment in a line: Antiproliferative activity against human A375 cells after 48 hrs by MTT assay. It counts as functional, cell-based. Particulars: A-375, 48 h. In general terms: Formazan colour is commonly taken as a measure of viable cells.
Test [3] concerns B16-F10. Kind of test: Antiproliferative activity against mouse B16F10 cells after 48 hrs by MTT assay. It counts as functional, cell-based. Conditions: B16-F10, 48 h.
Test [4] deals with A-375. Kind of test: Inhibition of colony formation in human A375 cells at 0.125 to 0.25 uM after 7 days by crystal violet staining based assay. It counts as functional, cell-based. The essentials: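 Clonogenic long-term growth assay: A375 or B16F10 cells grown under continuous compound exposure for 7 days, then colonies quantified; mean ± sd, n = 3, two-way ANOVA.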
The test system of test [5] is A-375. The experiment in a line: Induction of apoptosis in human A375 cells assessed as live cells at 1 uM after 48 hrs by Annexin V-FITC/propidium iodide staining based flow cytometry (reference value: 93.6%). It counts as functional.
Test [6] relates to A-375. The experiment in a line: Induction of apoptosis in human A375 cells assessed as early apoptotic cells at 1 uM after 48 hrs by Annexin V-FITC/propidium iodide staining based flow cytometry (reference value: 1.13%). It counts as functional.
Test [7] relates to A-375. Kind of test: Induction of apoptosis in human A375 cells assessed as necrotic cells at 1 uM after 48 hrs by Annexin V-FITC/propidium iodide staining based flow cytometry (reference value: 2.39%). It counts as functional. For orientation: In flow cytometry, cells or beads pass a laser one at a time.
Test [8] relates to B16-F10. Kind of test: Induction of apoptosis in mouse B16F10 cells assessed as early apoptotic cells at 1 uM after 48 hrs by Annexin V-FITC/propidium iodide staining based flow cytometry (reference value: 0.022%). It counts as functional.
The subject of test [9] is B16-F10. The experiment in a line: Induction of apoptosis in mouse B16F10 cells assessed as necrotic cells at 1 uM after 48 hrs by Annexin V-FITC/propidium iodide staining based flow cytometry (reference value: 1.86%). It counts as functional.
In test [10] the test system is B16-F10. Kind of test: Induction of apoptosis in mouse B16F10 cells assessed as early apoptotic cells at 2 uM after 48 hrs by Annexin V-FITC/propidium iodide staining based flow cytometry (reference value: 0.022%). It counts as functional.
The test system of test [11] is B16-F10. The experiment in a line: Induction of apoptosis in mouse B16F10 cells after 48 hrs by Annexin V-FITC/propidium iodide staining based flow cytometry. It counts as functional, cell-based.
Test [12] relates to A-375. Kind of test: Induction of apoptosis in human A375 cells assessed as upregulation of cleaved PARP expression at 0.5 to 4 uM after 48 hrs by Western blot analysis. It counts as functional, cell-based. In a few lines:
(§1)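 Cells treated with compound at different concentrations (0.5-4 μM) for 48 h. Lysates probed by Western blot for cleaved PARP, active caspase-3, Bax and p53.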

Test [13] concerns A-375. Kind of test: Induction of apoptosis in human A375 cells assessed as upregulation of activated caspase-3 protein expression at 0.5 to 4 uM after 48 hrs by Western blot analysis. It counts as functional, cell-based. The essentials:
as §1

Test [14] deals with B16-F10. Kind of test: Induction of apoptosis in mouse B16F10 cells assessed as upregulation of cleaved PARP expression at 0.5 to 4 uM after 48 hrs by Western blot analysis. It counts as functional, cell-based. The essentials:
as §1

The subject of test [15] is B16-F10. Kind of test: Induction of apoptosis in mouse B16F10 cells assessed as upregulation of activated caspase-3 protein expression at 0.5 to 4 uM after 48 hrs by Western blot analysis. It counts as functional, cell-based. The essentials: as §1
In test [16] the test system is B16-F10. Kind of test: Antimigratory activity against mouse B16F10 cells at 0.25 uM after 24 hrs by transwell migration assay. It counts as functional, cell-based. In a few lines:
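Cells seeded in the upper chamber of a transwell and incubated with compound (0.25 μM) for 24 h. Cells migrated to the lower chamber were imaged and counted against an untreated control. Mean ± sd, n = 3, two-way ANOVA.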

Test [17] deals with A-375. The experiment in a line: Inhibition of tumor sphere formation ability of human A375 cells at 0.25 to 0.5 uM pretreated for 48 hrs followed by cell culture for 7 days. It counts as functional, cell-based. The essentials:
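A375 or B16F10 cells pretreated with or without compound for 48 h, collected and replated on ultra-low attachment surfaces; after 7 days of culture, sphere number and size scored; mean ± sd, n = 3, two-way ANOVA.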

The subject of test [18] is A-375. The experiment in a line: Inhibition of ALDH+ subpopulation of human A375 cells assessed as ALDH+ cells at 0.25 after 48 hrs by flow cytometry (reference value: 25.7%). It counts as functional. On the set-up: scale not given: the % may be the effect or the level left.
For test [19], the system named is B16-F10. Kind of test: Inhibition of ALDH+ subpopulation of mouse B16F10 cells assessed as ALDH+ cells at 0.5 after 48 hrs by flow cytometry (reference value: 26.7%). It counts as functional. Further details: scale not given: the % may be the effect or the level left.
Test [20] relates to B16-F10. The experiment in a line: Inhibition of CD133+ sub-population of mouse B16F10 cells assessed as CD133+ cells at 0.25 after 48 hrs by flow cytometry (reference value: 7.23%). It counts as functional. On the set-up: scale not given: the % may be the effect or the level left.
For test [21], the system named is B16-F10. The experiment in a line: Inhibition of CD133+ sub-population of mouse B16F10 cells assessed as CD133+ cells at 0.5 after 48 hrs by flow cytometry (reference value: 7.23%). It counts as functional. On the set-up: scale not given: the % may be the effect or the level left.
Test [22] concerns B16-F10. The experiment in a line: Antitumor activity against mouse B16F10 cells implanted in C57BL/6J mouse assessed as tumor growth inhibition at 15 mg/kg/day, ip measured after 24 days. It counts as functional, organism-based. The essentials: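 C57BL/6J mice injected subcutaneously with B16F10 cells and treated with vehicle or compound. Tumor volume and body weight followed, and tumors dissected and weighed on day 24. Mean ± sd, n = 5, two-way ANOVA.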

Test [23] relates to A-375. The experiment in a line: Induction of apoptosis in human A375 cells assessed as upregulation of p53 expression after 48 hrs by Western blot analysis.
Test [24] deals with B16-F10. The experiment in a line: Induction of apoptosis in mouse B16F10 cells assessed as upregulation of p53 expression after 48 hrs by Western blot analysis.

For orientation: IC50 means the concentration that gives 50% inhibition. In the case of `CC[C@H](C)[C@H](NC(=O)OCc1ccccc1)C(=O)N[C@@H](CC(C)C)C(=O)N[C@@H](CC(C)C)C(=O)N[C@@H](C)/C=C/C(=O)N1C(=O)C=C(OC)[C@@H]1C(C)C`, the inhibition result in test [1], in [4] and in [17] was “Active” in each case. Further, the IC50 amounted to 0.801 µM in [2] and 0.522 µM in [3]. The Activity in test [5] was 97.9%; in test [6], 3.49%; in [7], 4.16%; in test [8], 8.74%; in test [9] it was 1.37%; in test [10] it was 31.8%. For the same compound, the Activity entry in test [11] was “Dose-dependent effect”; in test [18], 13.3%; in test [19], 11.8%; in [20] it was 2.31%; in test [21], 1.7%. For the same compound, the outcome in test [12], in test [13], in [14], in test [15] and in test [16] was Active. For the same compound, in [22], the TGI entry is “Active”. Also, the p53 upregulation result in [23] and in [24] was “Dose-dependent effect” each time.
